# Experiments:
# Format in all cases: functional
# [1] = system: PC-3; assay: Growth inhibition of human PC3 cells after 48 hrs by sulforhodamine B assay; details: PC-3, 48 h
# Summary of the method: (§1)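 NCI 60-cell screen, five-dose mode. Cells grown in RPMI 1640 with 5% FBS and 2 mM L-glutamine and plated at 5000-40,000 cells/well according to doubling time. After 24 h preincubation, a Tz plate was TCA-fixed. Five concentrations (10-fold or 1/2 log dilutions) were applied for 48 h at 37 °C. SRB staining read at 515 nm. IC50 taken from [(Ti-Tz)/(C-Tz)]×100 = 50.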
# [2] = system: SK-MEL-5; assay: Cytotoxicity against human SK-MEL-5 cells assessed as cell growth at 10 uM after 48 hrs by sulforhodamine B assay; details: SK-MEL-5, 48 h, read-out: Activity
# [3] = system: 786-0; assay: Growth inhibition of human 786-0 cells after 48 hrs by sulforhodamine B assay; details: 786-0, 48 h
# Summary of the method: (§2)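 NCI five-dose SRB assay in RPMI 1640 with 5% FBS and 2 mM L-glutamine. Cells were preincubated 24 h, then exposed 48 h at 37 °C to five concentrations (10-fold or half-log serial dilutions from DMSO stocks). TCA fixation, SRB staining, and absorbance at 515 nm followed. IC50 was taken where [(Ti−Tz)/(C−Tz)]×100 = 50, with Tz as time-zero cell density.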
# [4] = system: EKVX; assay: Cytotoxicity against human EKVX cells assessed as cell growth at 0.01 uM after 48 hrs by sulforhodamine B assay; details: read-out: Activity
# [5] = system: MDA-MB-435; assay: Growth inhibition of human MDA-MB-435 cells after 48 hrs by sulforhodamine B assay; details: MDA-MB-435, 48 h; summary of the method: as §1
# [6] = system: NCI/ADR-RES; assay: Cytotoxicity against human NCI/ADR-RES cells assessed as cell growth at 1 uM after 48 hrs by sulforhodamine B assay; details: read-out: Activity
# [7] = system: UO-31; assay: Cytotoxicity against human UO31 cells assessed as cell growth at 10 uM; details: read-out: Activity
# Summary of the method: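 NCI-60 screen: cells grown in RPMI 1640 with 5% FBS and 2 mM L-glutamine, plated at 5000–40,000 cells/well according to doubling time, and preincubated 24 h at 37 °C, 5% CO2. The single 10 µM dose (DMSO stock) was added, then incubated 48 h. Cells were TCA-fixed and stained with 0.4% SRB, read at 515 nm, and growth % calculated against time-zero and control plates.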
# [8] = system: ACHN; assay: Growth inhibition of human ACHN cells after 48 hrs by sulforhodamine B assay; summary of the method: as §2
# [9] = system: SK-MEL-2; assay: Cytotoxicity against human SK-MEL-2 cells assessed as cell growth at 0.01 uM after 48 hrs by sulforhodamine B assay; details: SK-MEL-2, 48 h, read-out: Activity
# [10] = system: MDA-MB-231; assay: Cytotoxicity against human MDA-MB-231 cells assessed as cell growth at 1 uM after 48 hrs by sulforhodamine B assay; details: MDA-MB-231, 48 h, read-out: Activity
# [11] = system: SW-620; assay: Cytotoxicity against human SW620 cells assessed as cell growth at 1 uM after 48 hrs by sulforhodamine B assay; details: SW-620, 48 h, read-out: Activity
# [12] = system: IGROV-1; assay: Cytotoxicity against human IGROV1 cells assessed as cell growth at 100 nM after 48 hrs by sulforhodamine B assay; details: IGROV-1, 48 h, read-out: Activity
# [13] = system: U-251; assay: Cytotoxicity against human U251 cells assessed as cell growth at 100 nM after 48 hrs by sulforhodamine B assay; details: U-251, 48 h, read-out: Activity
# [14] = system: 786-0; assay: Cytotoxicity against human 786-0 cells assessed as cell growth at 0.01 uM after 48 hrs by sulforhodamine B assay; details: 786-0, 48 h, read-out: Activity
# Summary of the method: (§3)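 NCI-60 five-dose screen. Cells were grown in RPMI 1640 with 5% FBS and 2 mM L-glutamine, plated at 5000–40,000 cells/well and preincubated for 24 h. Time-zero plates were TCA-fixed. DMSO-solubilized drug was added at five concentrations (10-fold or ½-log serial dilutions) for 48 h at 37 °C, 5% CO2. Cells were TCA-fixed, stained with 0.4% SRB and read at 515 nm. Percent growth used time-zero, control and test absorbances.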
# [15] = system: SNB-19; assay: Cytotoxicity against human SNB19 cells assessed as cell growth at 100 nM after 48 hrs by sulforhodamine B assay; details: SNB-19, 48 h, read-out: Activity
# [16] = system: UACC-257; assay: Cytotoxicity against human UACC257 cells assessed as cell growth at 0.001 uM after 48 hrs by sulforhodamine B assay; details: UACC-257, 48 h, read-out: Activity
# [17] = system: CCRF-CEM; assay: Cytotoxicity against human CCRF-CEM cells assessed as cell growth at 1 uM after 48 hrs by sulforhodamine B assay; details: read-out: Activity; summary of the method: as §3
# [18] = system: SF-268; assay: Cytotoxicity against human SF268 cells assessed as cell growth at 10 uM after 48 hrs by sulforhodamine B assay; details: SF-268, 48 h, read-out: Activity
# [19] = system: OVCAR-8; assay: Cytotoxicity against human OVCAR8 cells assessed as cell growth at 1 uM after 48 hrs by sulforhodamine B assay; details: OVCAR-8, 48 h, read-out: Activity
# [20] = system: KM12; assay: Cytotoxicity against human KM12 cells assessed as cell growth at 10 uM after 48 hrs by sulforhodamine B assay; details: KM12, 48 h, read-out: Activity
# [21] = system: MOLT-4; assay: Cytotoxicity against human MOLT4 cells assessed as cell growth at 0.001 uM after 48 hrs by sulforhodamine B assay; details: MOLT-4, 48 h, read-out: Activity
# [22] = system: IGROV-1; assay: Cytotoxicity against human IGROV1 cells assessed as cell growth at 1 uM after 48 hrs by sulforhodamine B assay; details: IGROV-1, 48 h, read-out: Activity
# [23] = system: OVCAR-5; assay: Cytotoxicity against human OVCAR5 cells assessed as cell growth at 10 uM after 48 hrs by sulforhodamine B assay; details: OVCAR-5, 48 h, read-out: Activity
# [24] = system: SN12C; assay: Growth inhibition of human SN12C cells after 48 hrs by sulforhodamine B assay; summary of the method: as §1
# [25] = system: TK-10; assay: Cytotoxicity against human TK10 cells assessed as cell growth at 10 uM after 48 hrs by sulforhodamine B assay; details: TK-10, 48 h, read-out: Activity
# [26] = system: ACHN; assay: Cytotoxicity against human ACHN cells assessed as cell growth at 0.001 uM after 48 hrs by sulforhodamine B assay; details: read-out: Activity; summary of the method: as §3
# [27] = system: MDA-MB-468; assay: Cytotoxicity against human MDA-MB-468 cells assessed as cell growth at 1 uM after 48 hrs by sulforhodamine B assay; details: MDA-MB-468, 48 h, read-out: Activity
# [28] = system: SNB-19; assay: Cytotoxicity against human SNB19 cells assessed as cell growth at 0.01 uM after 48 hrs by sulforhodamine B assay; details: SNB-19, 48 h, read-out: Activity
# [29] = read-out: LC50 (the source's name)
structure (smiles),measurement,setting,value
COc1cc(C)cc(-c2c(-c3ccnc(-c4ccc(C(C)=O)cc4)c3)cnn2CC#N)c1,GI50,[1],3.59 µM
same,LC50 (concentration giving 50% net cell kill),[1],> 100 µM
same,TGI,[1],> 100 µM
same,growth at 10 µM,[2],-35%
same,GI50,[3],3.11 µM
same,TGI,[3],> 100 µM
same,CC50,[3]; [29],> 100 µM
same,growth at 0.01 µM,[4],97%
same,GI50,[5],1.93 µM
same,TGI,[5],> 100 µM
same,CC50,[5]; [29],> 100 µM
same,growth at 1 µM,[6],11%
same,growth at 10 µM,[7],57.4%
same,GI50,[8],3.76 µM
same,LC50 (concentration giving 50% net cell kill),[8],> 100 µM
same,TGI,[8],> 100 µM
same,growth at 0.01 µM,[9],90%
same,growth at 1 µM,[10],21%
same,growth at 1 µM,[11],12%
same,growth at 0.1 µM,[12],83%
same,growth at 0.1 µM,[13],89%
same,growth at 0.01 µM,[14],98%
same,growth at 0.1 µM,[15],99%
same,growth at 0.001 µM,[16],95%
same,growth at 1 µM,[17],12%
same,growth at 10 µM,[18],23%
same,growth at 1 µM,[19],8%
same,growth at 10 µM,[20],10%
same,growth at 0.001 µM,[21],102%
same,growth at 1 µM,[22],23%
same,growth at 10 µM,[23],72%
same,GI50,[24],4.49 µM
same,LC50,[24],> 100 µM
same,TGI,[24],> 100 µM
same,growth at 10 µM,[25],60%
same,growth at 0.001 µM,[26],100%
same,growth at 1 µM,[27],-48%
same,growth at 0.01 µM,[28],102%
